Experiment [1] addresses T1, Adrenergic receptor alpha-1 (Rattus norvegicus, UniProt P15823+P23944+P43140).
T1 sequence (P15823 whole entry): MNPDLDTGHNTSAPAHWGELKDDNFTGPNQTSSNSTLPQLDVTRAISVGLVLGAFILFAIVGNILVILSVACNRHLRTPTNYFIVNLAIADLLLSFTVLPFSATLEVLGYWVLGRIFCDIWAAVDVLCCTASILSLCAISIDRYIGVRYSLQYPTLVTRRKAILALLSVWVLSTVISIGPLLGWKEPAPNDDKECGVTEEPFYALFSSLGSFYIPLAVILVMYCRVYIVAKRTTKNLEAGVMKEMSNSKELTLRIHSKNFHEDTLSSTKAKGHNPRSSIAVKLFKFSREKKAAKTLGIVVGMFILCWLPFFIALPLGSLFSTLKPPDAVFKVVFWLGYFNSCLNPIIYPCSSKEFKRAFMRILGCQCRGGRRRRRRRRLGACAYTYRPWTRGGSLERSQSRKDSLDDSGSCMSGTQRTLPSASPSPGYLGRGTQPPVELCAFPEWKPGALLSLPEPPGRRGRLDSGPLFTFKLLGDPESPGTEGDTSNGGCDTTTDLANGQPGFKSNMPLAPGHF
T1 sequence (P23944 whole entry): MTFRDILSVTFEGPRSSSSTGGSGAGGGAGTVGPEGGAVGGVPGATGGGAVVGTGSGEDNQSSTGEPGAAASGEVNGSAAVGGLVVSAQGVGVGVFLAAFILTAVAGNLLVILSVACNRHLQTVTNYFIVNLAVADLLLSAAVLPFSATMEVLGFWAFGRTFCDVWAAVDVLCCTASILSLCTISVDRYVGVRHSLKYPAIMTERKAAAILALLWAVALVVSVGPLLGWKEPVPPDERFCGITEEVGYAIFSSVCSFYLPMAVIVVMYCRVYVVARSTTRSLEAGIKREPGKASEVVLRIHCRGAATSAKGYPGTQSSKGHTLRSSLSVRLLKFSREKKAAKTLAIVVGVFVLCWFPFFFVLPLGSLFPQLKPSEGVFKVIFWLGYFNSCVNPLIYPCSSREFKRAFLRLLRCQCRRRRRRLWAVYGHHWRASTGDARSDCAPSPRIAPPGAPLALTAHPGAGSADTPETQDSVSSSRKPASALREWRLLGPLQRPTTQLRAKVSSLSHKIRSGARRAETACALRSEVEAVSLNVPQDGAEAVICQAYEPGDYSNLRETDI
T1 sequence (P43140 whole entry): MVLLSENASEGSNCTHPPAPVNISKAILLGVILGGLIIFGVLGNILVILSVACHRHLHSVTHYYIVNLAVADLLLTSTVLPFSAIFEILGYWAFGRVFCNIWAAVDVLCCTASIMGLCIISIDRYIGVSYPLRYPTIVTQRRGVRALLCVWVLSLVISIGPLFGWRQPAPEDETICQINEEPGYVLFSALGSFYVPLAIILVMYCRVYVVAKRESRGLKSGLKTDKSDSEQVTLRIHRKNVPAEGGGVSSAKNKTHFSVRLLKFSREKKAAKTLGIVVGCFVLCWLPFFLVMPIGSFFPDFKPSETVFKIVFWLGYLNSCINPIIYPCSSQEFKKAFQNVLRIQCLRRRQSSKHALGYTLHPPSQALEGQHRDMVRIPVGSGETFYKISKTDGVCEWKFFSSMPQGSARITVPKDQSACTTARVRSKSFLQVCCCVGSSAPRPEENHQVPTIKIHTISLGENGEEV
Briefly: In vitro binding affinity towards alpha-1 adrenergic receptor using radioligand [3H]prazosin. The experiment is classed as protein assay. In a few lines: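 Cerebral cortex from male Sprague-Dawley rats, membranes (about 250 µg protein) in 50 mM Tris-HCl/10 mM MgCl2 pH 7.4, incubated 30 min at 25 °C with 0.2 nM [3H]prazosin and varied competitor concentrations; 10 µM phentolamine for nonspecific. Triplicates, filtration and scintillation counting; Ki from fitted IC50 by Cheng-Prusoff.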

Experiment [2] deals with 5-hydroxytryptamine receptor 3A (Rattus norvegicus) (UniProt P35563). In words: In vitro binding affinity towards 5-hydroxytryptamine 3 receptor was determined.
Experiment [3] has as its target D(2) dopamine receptor (Rattus norvegicus) (UniProt P61169). In words: In vitro binding affinity towards D2 receptor was determined.
Experiment [4] has as its target T2, 5-hydroxytryptamine receptor 1A (Rattus norvegicus, UniProt P19327).
T2 sequence (P19327 whole entry): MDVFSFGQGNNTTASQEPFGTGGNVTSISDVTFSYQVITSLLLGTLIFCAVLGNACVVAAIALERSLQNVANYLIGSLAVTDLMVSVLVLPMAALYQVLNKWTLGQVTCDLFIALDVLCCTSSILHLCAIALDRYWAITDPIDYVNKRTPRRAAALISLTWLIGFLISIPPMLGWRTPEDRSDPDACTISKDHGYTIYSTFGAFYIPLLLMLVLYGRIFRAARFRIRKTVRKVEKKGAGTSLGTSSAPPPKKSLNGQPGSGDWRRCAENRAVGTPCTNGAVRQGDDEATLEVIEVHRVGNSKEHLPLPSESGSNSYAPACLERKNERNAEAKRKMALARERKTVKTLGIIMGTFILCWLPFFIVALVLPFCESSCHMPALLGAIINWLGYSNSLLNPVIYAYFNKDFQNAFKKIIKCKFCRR
Briefly: In vitro binding affinity towards 5-hydroxytryptamine 1A receptor was determined using radioligand [3H]-8-OH-DPAT. In a few lines: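 Rat (male Sprague-Dawley) cerebral cortex membranes, about 1 mg protein, incubated 15 min at 37 °C with 0.6 nM [3H]8-OH-DPAT plus competitor in 50 mM Tris-HCl with 10 nM clonidine and 30 nM prazosin, pH 7.4. Nonspecific binding with 10 µM 5-HT. Triplicates; GF/B filtration, scintillation counting; IC50 curve fit, Ki by Cheng-Prusoff; 2-4 experiments.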

The target of experiment [5] is 5-hydroxytryptamine receptor 2A (Rattus norvegicus) (UniProt P14842). In words: In vitro binding affinity towards 5-hydroxytryptamine 2A receptor was determined.
For experiment [6], the target named is 5-hydroxytryptamine receptor 4 (Rattus norvegicus). In words: In vitro binding affinity towards 5-HT4 receptor was determined.

D(2) dopamine receptor (Rattus norvegicus), sequence (P61169 whole entry, looked up): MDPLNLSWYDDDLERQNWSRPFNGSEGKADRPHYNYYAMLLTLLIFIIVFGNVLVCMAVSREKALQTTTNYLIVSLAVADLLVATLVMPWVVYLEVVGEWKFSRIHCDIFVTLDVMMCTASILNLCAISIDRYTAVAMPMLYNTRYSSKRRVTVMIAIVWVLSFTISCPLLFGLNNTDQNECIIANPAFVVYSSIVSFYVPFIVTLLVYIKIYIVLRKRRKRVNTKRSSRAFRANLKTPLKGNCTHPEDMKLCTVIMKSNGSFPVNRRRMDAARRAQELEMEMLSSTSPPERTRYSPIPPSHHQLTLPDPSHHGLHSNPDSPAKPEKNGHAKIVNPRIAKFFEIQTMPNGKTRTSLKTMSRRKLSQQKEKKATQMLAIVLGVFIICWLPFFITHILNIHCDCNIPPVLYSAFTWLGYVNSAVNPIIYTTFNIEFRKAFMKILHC
5-hydroxytryptamine receptor 3A (Rattus norvegicus), sequence (P35563 whole entry, looked up): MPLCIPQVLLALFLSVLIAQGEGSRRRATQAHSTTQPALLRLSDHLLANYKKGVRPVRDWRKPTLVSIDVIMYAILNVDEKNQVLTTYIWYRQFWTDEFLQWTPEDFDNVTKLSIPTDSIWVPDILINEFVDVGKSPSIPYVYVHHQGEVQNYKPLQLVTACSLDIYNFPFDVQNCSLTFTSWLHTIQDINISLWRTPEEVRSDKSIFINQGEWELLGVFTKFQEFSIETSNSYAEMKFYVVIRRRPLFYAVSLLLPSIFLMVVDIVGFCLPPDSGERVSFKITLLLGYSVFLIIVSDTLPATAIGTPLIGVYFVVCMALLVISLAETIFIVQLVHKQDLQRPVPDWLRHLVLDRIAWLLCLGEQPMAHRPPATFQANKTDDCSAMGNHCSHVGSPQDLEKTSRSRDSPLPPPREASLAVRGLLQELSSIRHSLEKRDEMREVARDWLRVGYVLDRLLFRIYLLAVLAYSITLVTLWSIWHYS
5-hydroxytryptamine receptor 2A (Rattus norvegicus), sequence (P14842 whole entry, looked up): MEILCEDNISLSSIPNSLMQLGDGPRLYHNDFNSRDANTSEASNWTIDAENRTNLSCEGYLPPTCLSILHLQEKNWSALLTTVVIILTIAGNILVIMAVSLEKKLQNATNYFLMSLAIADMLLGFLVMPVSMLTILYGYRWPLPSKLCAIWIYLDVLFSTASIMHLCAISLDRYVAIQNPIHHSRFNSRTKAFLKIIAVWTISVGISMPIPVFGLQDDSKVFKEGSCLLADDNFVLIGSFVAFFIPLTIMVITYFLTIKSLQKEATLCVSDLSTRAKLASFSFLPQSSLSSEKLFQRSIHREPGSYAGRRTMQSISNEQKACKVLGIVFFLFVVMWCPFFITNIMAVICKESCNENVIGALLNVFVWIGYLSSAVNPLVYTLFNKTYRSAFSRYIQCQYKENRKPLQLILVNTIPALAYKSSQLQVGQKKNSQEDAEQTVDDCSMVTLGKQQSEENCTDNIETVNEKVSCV

`CC(C)C(=O)Nc1cccc(N2CCN(CCCCN3C(=O)C4CCCN4C3=O)CC2)c1.Cl` (stereo not drawn) returned an inhibition constant Ki in experiment [1] of over 10000 nM.
For `CCS(=O)(=O)Nc1cccc(N2CCN(CCCCN3C(=O)C4CCCN4C3=O)CC2)c1.Cl` (stereo not drawn), the inhibition constant (Ki) is over 1000 nM in experiment [2]; 22 nM in experiment [3]; 27 nM in experiment [4]; over 1000 nM in experiment [5]; over 1000 nM in experiment [6]; over 10000 nM in experiment [1].
Regarding `CC(C)C(=O)Nc1cccc(N2CCN(CCCN3C(=O)C4CCCCN4C3=O)CC2)c1.Cl` (stereo not drawn), the figures for the Ki in experiment [4] and in experiment [1] were over 1000 nM and over 10000 nM, respectively.
In the same order, the values of `Cl.N#Cc1ccccc1N1CCN(CCCN2C(=O)C3CCCCN3C2=O)CC1` (stereo not drawn) are 33 nM and 13 nM.
In the same order, the values of `CCCCOc1ccccc1N1CCN(CCCN2C(=O)C3CCCN3C2=O)CC1.Cl` (stereo not drawn) are 11 nM and 30 nM.
For `Cl.Nc1cccc(N2CCN(CCCCN3C(=O)C4CCCCN4C3=O)CC2)c1` (stereo not drawn), the inhibition constant Ki in experiment [4] was 80 nM; in experiment [1] it was 215 nM.
In the same order, the values of `COc1ccccc1N1CCN(CCCCN2CC(=O)N3CCCC3C2=O)CC1.Cl` (stereo not drawn) are 8.6 nM and 28 nM.
In the same order, the values of `CCCNC(=O)c1ccccc1N1CCN(CCCCN2C(=O)C3CCCCN3C2=O)CC1.Cl` (stereo not drawn) are 341 nM and over 1000 nM.
Regarding `CCCCOc1ccccc1N1CCN(CCCCN2C(=O)C3CCCCN3C2=O)CC1.Cl` (stereo not drawn), the inhibition constant Ki in experiment [4] was found to be 1.2 nM; in experiment [1], 0.4 nM.
In the same order, the values of `Cl.N#Cc1ccccc1N1CCN(CCCCN2C(=O)C3CCCN3C2=O)CC1` (stereo not drawn) are 3.7 nM and 8 nM.
Turning to `CCCOC(=O)c1ccccc1N1CCN(CCCCN2CC(=O)N3CCCCC3C2=O)CC1.Cl` (stereo not drawn), the inhibitory constant (Ki) in experiment [4] was 24 nM; in experiment [1], 561 nM.
In the case of `Cc1ccccc1N1CCN(CCCCN2C(=O)C3CCCN3C2=O)CC1.Cl` (stereo not drawn), the inhibition constant (Ki) is 16 nM in experiment [4] and 10 nM in experiment [1].
In the same order, the values of `Cl.N#Cc1ccccc1N1CCN(CCCN2CC(=O)N3CCCC3C2=O)CC1` (stereo not drawn) are 31 nM and 28 nM.
In the same order, the values of `CCCOC(=O)c1ccccc1N1CCN(CCCCN2C(=O)C3CCCN3C2=O)CC1.Cl` (stereo not drawn) are 3.9 nM and 51 nM.
In the same order, the values of `Cc1ccccc1N1CCN(CCCCN2CC(=O)N3CCCCC3C2=O)CC1.Cl` (stereo not drawn) are 27 nM and 29 nM.
With `Cl.O=C1C2CCCN2C(=O)CN1CCCCN1CCN(c2cccc(C(F)(F)F)c2)CC1` (stereo not drawn), the values for the Ki in experiment [4] and in experiment [1] were 3.6 nM and 95 nM, respectively.
Turning to `CCCNC(=O)c1ccccc1N1CCN(CCCCN2CC(=O)N3CCCC3C2=O)CC1.Cl` (stereo not drawn), the Ki in experiment [4] and in experiment [1] was over 1000 nM in each case.
For the compound `CCCCOc1ccccc1N1CCN(CCCN2CC(=O)N3CCCCC3C2=O)CC1.Cl` (stereo not drawn), the results for the Ki in experiment [4] and in experiment [1] were 110 nM and 79 nM, respectively.
In the same order, the values of `Cl.O=C1C2CCCN2C(=O)N1CCCN1CCN(c2cccc(Br)c2)CC1` (stereo not drawn) are 33 nM and 29 nM.
In the same order, the values of `Cc1ccccc1N1CCN(CCCN2C(=O)C3CCCCN3C2=O)CC1.Cl` (stereo not drawn) are 134 nM and 5.3 nM.
In the same order, the values of `COc1ccccc1N1CCN(CCCN2CC(=O)N3CCCCC3C2=O)CC1.Cl` (stereo not drawn) are 126 nM and 16 nM.
Take `CC(C)C(=O)Nc1cccc(N2CCN(CCCN3CC(=O)N4CCCC4C3=O)CC2)c1.Cl` (stereo not drawn): the Ki was 326 nM in experiment [4] and over 1000 nM in experiment [1].
In the same order, the values of `CCCOC(=O)c1ccccc1N1CCN(CCCN2C(=O)C3CCCCN3C2=O)CC1.Cl` (stereo not drawn) are 60 nM and 41 nM.
`Cl.Nc1cccc(N2CCN(CCCN3C(=O)C4CCCN4C3=O)CC2)c1` (stereo not drawn): the Ki in experiment [4] and in experiment [1] was over 1000 nM each time.
For `Cl.O=C1C2CCCCN2C(=O)N1CCCCN1CCN(c2cccc(Br)c2)CC1` (stereo not drawn), the inhibition constant Ki came to 4 nM in experiment [4] and 5.3 nM in experiment [1].
In the same order, the values of `CCCNC(=O)c1ccccc1N1CCN(CCCN2C(=O)C3CCCN3C2=O)CC1.Cl` (stereo not drawn) are over 1000 nM and over 1000 nM.
For `CC(C)C(=O)Nc1cccc(N2CCN(CCCCN3CC(=O)N4CCCCC4C3=O)CC2)c1.Cl` (stereo not drawn), the values for the Ki in experiment [4] and in experiment [1] were 169 nM and over 10000 nM, respectively.
For the compound `Cl.N#Cc1ccccc1N1CCN(CCCCN2CC(=O)N3CCCCC3C2=O)CC1` (stereo not drawn), the values for the inhibition constant (Ki) in experiment [4] and in experiment [1] were 14 nM and 27 nM, respectively.
Take `CCCCOc1ccccc1N1CCN(CCCCN2CC(=O)N3CCCC3C2=O)CC1.Cl` (stereo not drawn): the Ki in experiment [4] worked out at 6.5 nM; in experiment [1] it was 18 nM.
In the same order, the values of `Cl.O=C1C2CCCCN2C(=O)CN1CCCN1CCN(c2cccc(C(F)(F)F)c2)CC1` (stereo not drawn) are 214 nM and 252 nM.
For the compound `CCCNC(=O)c1ccccc1N1CCN(CCCN2CC(=O)N3CCCCC3C2=O)CC1.Cl` (stereo not drawn), the Ki in experiment [4] was over 10000 nM; in experiment [1], over 1000 nM.
`CCCOC(=O)c1ccccc1N1CCN(CCCN2CC(=O)N3CCCC3C2=O)CC1.Cl` (stereo not drawn) had an inhibition constant Ki in experiment [1] of 26 nM.
With `Cc1ccccc1N1CCN(CCCN2CC(=O)N3CCCC3C2=O)CC1.Cl` (stereo not drawn), the values for the inhibition constant (Ki) in experiment [4] and in experiment [1] were 27 nM and 23 nM, respectively.

As usually defined, the Ki is the dissociation constant of the complex between target and ligand, obtained from inhibition or displacement.

Source of the values: ChEMBL document CHEMBL1134606, “Synthesis and structure-activity relationships of a new model of arylpiperazines. 5. Study of the physicochemical influence of the pharmacophore on 5-HT(1a)/alpha(1)-adrenergic receptor affinity: synthesis of a new derivative with mixed 5-HT(1a)/d(2) antagonist properties” (J Med Chem, 2001).
